Calls of active or inactive are those of the source. The rule behind the calls is not given here.
Columns and labels:
[1] = tested on: Shigella flexneri; experiment: Antibacterial activity against Shigella flexneri at 1 mg/ml by agar well diffusion method; type: functional; conditions: for zone of inhibition at 1000 µg/mL: read-out: IZ
Summary of the method: (§1)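 Agar well diffusion; compounds loaded into 6 mm wells at 1 mg per ml DMSO, with a DMSO-only (0) control. Read-out: inhibition zone diameter (mm).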

[2] = tested on: Bacillus subtilis; experiment: Antibacterial activity against Bacillus subtilis at 1 mg/ml by agar well diffusion method; type: functional, organism-based; summary of the method: as §1
[3] = tested on: Pseudomonas aeruginosa; experiment: Antibacterial activity against Pseudomonas aeruginosa at 1 mg/ml by agar well diffusion method; type: functional, organism-based; summary of the method: as §1
[4] = tested on: Escherichia coli; experiment: Antibacterial activity against Escherichia coli at 1 mg/ml by agar well diffusion method; type: functional, organism-based; summary of the method: as §1
[5] = tested on: Salmonella enterica subsp. enterica serovar Typhi str. CT18; experiment: Antibacterial activity against Salmonella typhi at 1 mg/ml by agar well diffusion method; type: functional; conditions: for zone of inhibition at 1000 µg/mL: read-out: IZ
Summary of the method: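 Agar well diffusion against Salmonella typhi. Samples were dissolved in DMSO at 1 mg per ml and applied to 6 mm diameter wells. A solvent-only well served as control. Activity was read as inhibition zone diameter in mm.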

[6] = tested on: Staphylococcus aureus; experiment: Antibacterial activity against Staphylococcus aureus at 1 mg/ml by agar well diffusion method; type: functional; conditions: for zone of inhibition at 1000 µg/mL: read-out: IZ; summary of the method: as §1
[7] = tested on: Radical scavenging activity; experiment: Antioxidant activity assessed as DPPH radical scavenging activity after 30 mins; type: functional; parameters: concentration or dose not given beside the values
Summary of the method: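 Test sample (0.5 mM stock in DMSO, 5 µL) mixed with 95 µL DPPH in ethanol and incubated at 37 °C for 30 min. Absorbance read at 515 nm. Percent radical scavenging calculated against a DMSO-containing control; 3-tert-butyl-4-hydroxyanisole used as reference.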

[8] = tested on: Escherichia coli; experiment: Antibacterial activity against Escherichia coli at 10 ug/disk by agar well diffusion method; type: functional; conditions: read-out: IZ
Summary of the method: (§2)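 Agar well diffusion with imipenem as the standard at 10 µg per disc, run alongside 6 mm wells and a DMSO-only control. Read-out: inhibition zone diameter (mm).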

[9] = tested on: Salmonella enterica subsp. enterica serovar Typhi str. CT18; experiment: Antibacterial activity against Salmonella typhi at 10 ug/disk by agar well diffusion method; type: functional; conditions: read-out: IZ
Summary of the method: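 Agar well diffusion against Salmonella typhi, using the reference antibiotic imipenem applied at 10 µg per disc alongside 6 mm sample wells. Activity was read as inhibition zone diameter in mm.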

[10] = tested on: Bacillus subtilis; experiment: Antibacterial activity against Bacillus subtilis at 10 ug/disk by agar well diffusion method; type: functional; conditions: read-out: IZ; summary of the method: as §2
[11] = tested on: Pseudomonas aeruginosa; experiment: Antibacterial activity against Pseudomonas aeruginosa at 10 ug/disk by agar well diffusion method; type: functional; conditions: read-out: IZ; summary of the method: as §2
[12] = tested on: Staphylococcus aureus; experiment: Antibacterial activity against Staphylococcus aureus at 10 ug/disk by agar well diffusion method; type: functional; conditions: read-out: IZ; summary of the method: as §2
[13] = tested on: Shigella flexneri; experiment: Antibacterial activity against Shigella flexneri at 10 ug/disk by agar well diffusion method; type: functional; conditions: read-out: IZ; summary of the method: as §2

| Compound | inhibition zone (IZ) [1] | inhibition zone (IZ) [2] | inhibition zone (IZ) [3] | inhibition zone (IZ) [4] | inhibition zone (IZ) [5] | inhibition zone (IZ) [6] | Activity [7] [%] | zone of inhibition at 10 µg/disc [8] [mm] | zone of inhibition at 10 µg/disc [9] [mm] | zone of inhibition at 10 µg/disc [10] [mm] | zone of inhibition at 10 µg/disc [11] [mm] | zone of inhibition at 10 µg/disc [12] [mm] | zone of inhibition at 10 µg/disc [13] [mm] | zone of inhibition at 1000 µg/mL [5] [mm] | zone of inhibition at 1000 µg/mL [6] [mm] | zone of inhibition at 1000 µg/mL [1] [mm] |
| --- | --- | --- | --- | --- | --- | --- | --- | --- | --- | --- | --- | --- | --- | --- | --- | --- |
| O=C(N/N=C/c1ccccc1)C1=C(O)c2ccccc2S(=O)(=O)N1 | inactive | inactive | inactive | inactive | inactive | inactive | 37.6 |  |  |  |  |  |  |  |  |  |
| C[C@@H](O)[C@H]1C(=O)N2C(C(=O)O)=C(SCCNC=N)C[C@H]12 [IMIPENEM ANHYDROUS] |  |  |  |  |  |  |  | 30 | 30 | 36 | 32 | 26 | 37 |  |  |  |
| O=C(N/N=C/c1ccccc1[N+](=O)[O-])C1=C(O)c2ccccc2S(=O)(=O)N1 | inactive | inactive | inactive | inactive |  |  | 37.3 |  |  |  |  |  |  | 11 | 10 |  |
| COc1ccc(/C=N/NC(=O)C2=C(O)c3ccccc3S(=O)(=O)N2)c(OC)c1 | inactive | inactive | inactive | inactive | inactive | inactive | 68.2 |  |  |  |  |  |  |  |  |  |
| O=C(N/N=C/c1ccccc1O)C1=C(O)c2ccccc2S(=O)(=O)N1 | inactive | inactive | inactive | inactive | inactive | inactive | 40.7 |  |  |  |  |  |  |  |  |  |
| COc1ccc(/C=N/NC(=O)C2=C(O)c3ccccc3S(=O)(=O)N2)cc1O |  | inactive | inactive | inactive | inactive |  | 42.9 |  |  |  |  |  |  |  | 10 | 10 |
| COc1ccc(O)c(C(C)(C)C)c1.COc1ccc(O)cc1C(C)(C)C | inactive | inactive | inactive | inactive | inactive | inactive | 92.6 |  |  |  |  |  |  |  |  |  |
| O=C(N/N=C/c1ccc([N+](=O)[O-])cc1)C1=C(O)c2ccccc2S(=O)(=O)N1 | inactive | inactive | inactive | inactive |  | inactive | 30.9 |  |  |  |  |  |  | 26 |  |  |
| COc1ccc(/C=N/NC(=O)C2=C(O)c3ccccc3S(=O)(=O)N2)cc1 | inactive | inactive | inactive | inactive | inactive |  | 43.7 |  |  |  |  |  |  |  | 12 |  |
| O=C(N/N=C/c1ccc(O)cc1O)C1=C(O)c2ccccc2S(=O)(=O)N1 | inactive | inactive | inactive | inactive |  | inactive | 65 |  |  |  |  |  |  | 28 |  |  |
| COc1ccc(/C=N/NC(=O)C2=C(O)c3ccccc3S(=O)(=O)N2)cc1OC |  | inactive | inactive | inactive |  | inactive | 38 |  |  |  |  |  |  | 11 |  | 20 |
| O=C(N/N=C/c1cccc(Cl)c1)C1=C(O)c2ccccc2S(=O)(=O)N1 | inactive | inactive | inactive | inactive | inactive | inactive | 23.8 |  |  |  |  |  |  |  |  |  |
| O=C(N/N=C/c1ccc(Cl)cc1)C1=C(O)c2ccccc2S(=O)(=O)N1 | inactive | inactive | inactive | inactive | inactive | inactive | 21.2 |  |  |  |  |  |  |  |  |  |
| COc1ccc(/C=N/NC(=O)C2=C(O)c3ccccc3S(=O)(=O)N2)c(OC)c1OC |  | inactive | inactive | inactive | inactive |  | 43.6 |  |  |  |  |  |  |  | 21 | 22 |
| O=C(N/N=C/c1ccccc1Cl)C1=C(O)c2ccccc2S(=O)(=O)N1 | inactive | inactive | inactive | inactive | inactive | inactive | 57.4 |  |  |  |  |  |  |  |  |  |
| O=C(N/N=C/c1ccc(Cl)cc1Cl)C1=C(O)c2ccccc2S(=O)(=O)N1 |  | inactive | inactive | inactive | inactive | inactive | 43.8 |  |  |  |  |  |  |  |  | 10 |
| COc1cc(/C=N/NC(=O)C2=C(O)c3ccccc3S(=O)(=O)N2)ccc1O | inactive | inactive | inactive | inactive | inactive |  | 35 |  |  |  |  |  |  |  | 15 |  |

Reference: ChEMBL document CHEMBL1138569, “A facile synthesis of novel biologically active 4-hydroxy-N'-(benzylidene)-2H-benzo[e][1,2]thiazine-3-carbohydrazide 1,1-dioxides” (2009)
